In the library only some 0.7% were active in any assay of this set; here they are far more common.
CaV13 FRET inh: Disruptors of the CACNA1D IQ motif to Ca2+-dependent inactivation inhibitor domain association, primary screening, Förster resonance energy transfer in intact living …. 0.098% of 340,000 active. AID 743397. inhibition, % at 12.3 µM. HEK cells, CFP/YFP FRET ICDI-IQ, plate reader, 10 min; percent FRET-ratio fall versus neutral wells;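 active means mean replicate inhibition of at least 30% and at least 1% of replicates passing that level; inconclusive means only one of the two criteria is met; inactive means neither criterion is met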;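 further: 0% = median of the neutral control wells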
RAD54 inh: inhibitors of human RAD54 branch migration, primary screen, biochemical, fluorescence, single point; inhibition, % at 10.4 µM; 0.14% of 360,000 active; DNA repair and recombination protein RAD54-like (Homo sapiens), Q92698; RAD54 Holliday junction branch migration, FAM/BHQ fluorescence; AID 602329, 2012;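 active means mean normalized replicate activity at least 40 and at least half of replicates scoring 40 or more; inconclusive means only one of the two criteria met; inactive means mean below 40 and under half of replicates reaching 40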;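 further: 0% = median of neutral control wells and 100% = median of positive control wells; inhibitors cause a drop in the FAM fluorescence signal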
Target sequence (Q92698 whole entry, looked up): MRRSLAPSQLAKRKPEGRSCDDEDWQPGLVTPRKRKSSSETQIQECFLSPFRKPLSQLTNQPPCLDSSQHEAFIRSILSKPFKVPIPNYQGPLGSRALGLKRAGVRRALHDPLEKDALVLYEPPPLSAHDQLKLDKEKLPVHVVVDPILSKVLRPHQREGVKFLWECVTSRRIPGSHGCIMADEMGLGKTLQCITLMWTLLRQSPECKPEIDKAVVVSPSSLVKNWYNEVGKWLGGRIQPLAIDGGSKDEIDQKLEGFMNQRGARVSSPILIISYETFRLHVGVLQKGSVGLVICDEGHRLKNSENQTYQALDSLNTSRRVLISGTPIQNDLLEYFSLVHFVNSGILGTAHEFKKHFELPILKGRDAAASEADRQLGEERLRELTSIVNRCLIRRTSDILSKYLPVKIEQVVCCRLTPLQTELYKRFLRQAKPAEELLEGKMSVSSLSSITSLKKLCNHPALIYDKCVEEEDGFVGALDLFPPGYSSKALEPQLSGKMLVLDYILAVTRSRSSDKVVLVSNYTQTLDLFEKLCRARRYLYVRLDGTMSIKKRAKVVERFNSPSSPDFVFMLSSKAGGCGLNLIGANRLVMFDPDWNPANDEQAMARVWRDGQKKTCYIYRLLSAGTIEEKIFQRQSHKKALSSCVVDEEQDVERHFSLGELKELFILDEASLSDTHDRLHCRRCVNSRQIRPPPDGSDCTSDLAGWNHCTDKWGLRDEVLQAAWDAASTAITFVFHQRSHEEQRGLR
FN deposit inh: inhibitors of fibronectin matrix deposition, primary screen, AH1F cells, Alexa488-fibronectin fluorescence, plate reader; 0.086% of 350,000 active; inhibition, % at 12.6 µM; AID 743247, 2014; AH1F fibroblasts, overnight;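 active means mean inhibition across replicates of 30% or more, regardless of how many single replicates reach that level; inconclusive means mean under 30% yet at least half of replicates reach 30%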;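 further: positive control wells lacked labelled fibronectin entirely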
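material = AH1F fibroblast monolayer depositing Alexa488-labelled fibronectin into matrix | amount = 10000 AH1F cells/well | buffer or medium = DMEM plus 2% serum, read in PBS | incubation = 1 h cell adhesion before compound, then overnight fibronectin incubation | detection = fluorescence at 485 nm excitation, 525 nm emission | evaluation = percent inhibition as loss of matrix-bound fibronectin fluorescence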
RAD52 inh: RAD52 DNA annealing inhibitors, primary screen, biochemical, FRET, single point, set 2. 0.46% of 360,000 active. DNA repair protein RAD52 homolog (Homo sapiens), P43351. recombinant RAD52 DNA annealing, FRET fluorescence. inhibition, % at 18.7 µM. AID 651710, 2012;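 active means every replicate showing at least 50% inhibition; inconclusive means mean inhibition at least 50% but not in every replicate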
N-glyco inh: increase of ERlucT glycosylation luciferase signal, primary screen, N-linked glycosylation inhibitor project, D54 ERlucT cells, luminescence, set 2 | 0.23% of 360,000 active | AID 588692, 2011 | reporter increase, % at 12.5 µM | D54 ERlucT glycosylation luciferase reporter, 24 h; percent of 100 nM tunicamycin response;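 active means mean luciferase reporter signal, scaled so untreated is 0 and the glycosylation-blocking control 100, at or above a set limit in every replicate; inconclusive means mean reaches the limit but not every replicate does; inactive means mean below the limit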;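 further: luciferase carries N-glycosylation sites so blocking glycosylation raises the light; 0% = median of neutral control wells and 100% = median of 100 nM tunicamycin wells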
DNA binding: DNA binding of candidate compounds, dose response, artefact control for RAD54 inhibitor project, biochemical, fluorescence polarization, cherry-pick; Acridine orange-DNA displacement, 20 min; 8% of 460 active; AC50, µM (top dose mostly 35 µM), without a hit: top-dose activity change, negative = DNA binding; shares compounds with RAD54 inh;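 active means signal drop giving an AC50 within twice the top valid tested concentration of each sample, actives reach about 35 µM in these data; inactive means activity opposite to expected, plus the rest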;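 further: polarization loss reports compound binding to salmon sperm DNA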
DNA binder FP: DNA-binding compounds via dye displacement, dose response, artefact control for RAD52 inhibitor project, biochemical, fluorescence polarization, cherry-pick. shares compounds with RAD52 inh. Salmon sperm DNA/acridine orange FP displacement. AC50, µM. 8% of 1,000 active. AID 652128, 2013;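 active means fitted half-maximal concentration for signal loss at or below twice the highest dose tested, in every separate run, actives reach about 64 µM in these data; inconclusive means runs disagree, or flat partial signal loss, or poor fit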
Numbers without * were called inactive.

`COc1cc2ccccc2cc1C(=O)N(CCN(C)C)c1nc2c(OC)ccc(OC)c2s1` gave CaV13 FRET inh -4, RAD54 inh 60*, FN deposit inh 7, RAD52 inh 94*, N-glyco inh -5, DNA binding -5% and DNA binder FP inactive.
`C[C@@H]1CN([C@@H](C)CO)C(=O)c2cc(NC(=O)Cc3ccccc3)ccc2O[C@@H]1CN(C)C(=O)Nc1ccc2c(c1)OCO2` gave RAD54 inh 4 and RAD52 inh 4.
`C[C@@H]1CN([C@@H](C)CO)C(=O)c2cc(C#C[C@@H](C)O)cnc2O[C@H]1CN(C)C(=O)CN1CCOCC1` gave RAD54 inh 3 and RAD52 inh -6.
For Cc1ccc2nc(C)c3c(c2c1)N(c1ccc(F)cc1)CC3 the results were CaV13 FRET inh -15, RAD54 inh inconclusive, FN deposit inh 13, RAD52 inh 41, N-glyco inh 5 and DNA binding -14%.
`O=c1c2ccccc2oc2ccc(NCCCN3CCOCC3)cc12` gave CaV13 FRET inh -19, RAD54 inh inconclusive, FN deposit inh -13, RAD52 inh -4, N-glyco inh -5 and DNA binding 18%.
Screening CC[C@H](C)[C@@H]1NC(=O)c2cc([N+](=O)[O-])cc(F)c2NCCCC[C@@H](C(N)=O)NC(=O)[C@H](CC(N)=O)NC1=O returned CaV13 FRET inh -5, RAD54 inh -1, FN deposit inh -5, RAD52 inh -9 and N-glyco inh 3.
CN(C)CCCN(C(=O)c1ccco1)c1nc(-c2ccc(Cl)cc2)cs1 was read as CaV13 FRET inh -22, RAD54 inh 53*, FN deposit inh 2, RAD52 inh 52*, N-glyco inh 4, DNA binding -16% and DNA binder FP inactive.
`O=C(Nc1ccc(Nc2ccncc2)cc1)c1ccc(Nc2ccnc3ccc([N+](=O)[O-])cc23)cc1` gave CaV13 FRET inh -17, RAD54 inh 128*, FN deposit inh -40, RAD52 inh 94*, N-glyco inh 0, DNA binding 4% and DNA binder FP inactive.
`CCN(CC)CCN(C(=O)C1=COCCO1)c1nc2c(OC)ccc(OC)c2s1` gave CaV13 FRET inh -3, RAD54 inh 77*, FN deposit inh -2, RAD52 inh 88*, N-glyco inh 0, DNA binding 10% and DNA binder FP inactive.
For C[C@H](CO)N1C[C@H](C)[C@@H](CN(C)Cc2ccc(Cl)c(Cl)c2)Oc2c(NC(=O)c3ccc(-c4nccs4)cc3)cccc2C1=O the results were RAD54 inh 0, FN deposit inh 19 and RAD52 inh 8.
CN(C)CCCNc1nc2cc(-c3cccc(Cl)c3)sc2c(=O)n1C was read as CaV13 FRET inh -7, RAD54 inh 50*, FN deposit inh -2, RAD52 inh 89*, N-glyco inh -1, DNA binding -7% and DNA binder FP inactive.
CCN1CCN(c2cc(C)c3cc(NC(=S)N4CCCCC4)ccc3n2)CC1 was read as CaV13 FRET inh -17, RAD54 inh inconclusive, FN deposit inh 8, RAD52 inh 85*, N-glyco inh -3, DNA binding -11% and DNA binder FP inactive.
Screening O=C(C1CC1)N1CCCCN2[C@H](CO)[C@@H](c3ccc(C#CC4CC4)cc3)[C@H]2C1 returned RAD54 inh -1 and RAD52 inh 8.
For COc1cc2nc(Nc3ccc(F)cc3)nc(N)c2cc1OC the results were CaV13 FRET inh -18, RAD54 inh 59*, FN deposit inh -2, RAD52 inh 62*, N-glyco inh 0, DNA binding 11% and DNA binder FP 59µM*.
`CCOC(=O)c1c(NC(=O)c2ccc(S(=O)(=O)N3CCOCC3)cc2)sc2c1CCN(C)C2` gave CaV13 FRET inh -7, RAD54 inh 89*, RAD52 inh 59*, N-glyco inh -1, DNA binding -7% and DNA binder FP inactive.
CN(C)CCCN(C(=O)CCOc1ccccc1)c1nc2ccc(F)cc2s1 was read as CaV13 FRET inh -2, RAD54 inh 65*, FN deposit inh 25, RAD52 inh 89*, N-glyco inh -17, DNA binding -16% and DNA binder FP inactive.
Screening CCCCN(CC)CCCNC(=O)c1cc2c(-c3ccc(OC)c(OC)c3)nn(C)c2s1 returned CaV13 FRET inh -3, RAD54 inh 91*, FN deposit inh 7, RAD52 inh 94*, N-glyco inh 2, DNA binding -12% and DNA binder FP inactive.
For CCN1CCN(c2cc(C)c3cc(NC(=O)c4ccc(C)c(C)c4)ccc3n2)CC1 the results were CaV13 FRET inh -7, RAD54 inh 26, FN deposit inh 8, RAD52 inh 1 and N-glyco inh -11.
For COc1ccc(NC(=O)N(C)C[C@@H]2Oc3c(NC(=O)Nc4c(C)noc4C)cccc3C(=O)N([C@@H](C)CO)C[C@H]2C)cc1 the results were RAD54 inh 7 and RAD52 inh 0.
O=C(CCN1CCCCC1)NCC[C@@H]1CC[C@H](NC(=O)C2CCCCC2)[C@@H](CO)O1 was read as FN deposit inh 7 and RAD52 inh -2.
Screening CCCCN(CC)CCNC(=S)Nc1ccc2nc(N3CCN(C)CC3)cc(C)c2c1 returned CaV13 FRET inh -3, RAD54 inh 55*, FN deposit inh 16, RAD52 inh 60*, N-glyco inh 1, DNA binding 6% and DNA binder FP inactive.
For Clc1ccc(/C=C\c2nccc3c2[nH]c2ccccc23)cc1 the results were CaV13 FRET inh -8, RAD52 inh -161 and N-glyco inh 4.
CCCN(CCC)CCCNC(=S)Nc1ccc2nc(N3CCN(C)CC3)cc(C)c2c1 was read as CaV13 FRET inh -6, RAD54 inh 63*, FN deposit inh 10, RAD52 inh 75*, N-glyco inh 3, DNA binding -9% and DNA binder FP inactive.
CN(C)CCNC(=O)c1cccc(-c2cnc3c(NC=O)cc(-c4ccccc4F)cn23)c1 was read as CaV13 FRET inh -5, RAD54 inh 63*, RAD52 inh 96*, N-glyco inh -1, DNA binding 6% and DNA binder FP inactive.
Screening CCCCCOC(=O)Cn1c(=O)oc2ccccc21 returned CaV13 FRET inh -7, RAD54 inh -7, FN deposit inh -2, RAD52 inh -9 and N-glyco inh 5.

Screening results (PubChem)
